Source: PubChem BioAssay
EBI2 block: EBI2 receptor antagonists, beta-arrestin recruitment, primary screen, cell-based, luminescence, 7a,25-OHC stimulation, uHTS; G-protein coupled receptor 183 (Homo sapiens), P32249; 7a,25-OHC stimulated; inhibition, % at 5 µM; 360,000 compounds, 0.81% hits; in the data active = inhibition above about 38%;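 also: enzyme fragment complementation signal reports receptor beta-arrestin coupling in cells; 0% = agonist plus DMSO wells and 100% = wells without agonist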
CXCR6 block: CXCR6 receptor inhibitors, primary screen, cell-based, beta-arrestin, luminescence, CHO-K1 PathHunter, 1536-well; C-X-C chemokine receptor type 6 (Homo sapiens), O00574; inhibition, % at 20 µM; 360,000 compounds, 0.36% hits; AID 602244, 2012; in the data active = inhibition above about 34%, passing the limit was not always enough;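 also: antagonist mode with CXCL16 agonist at 10 nM final; 0% = 10 nM CXCL16 with DMSO and 100% = unstimulated wells without agonist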
HTR2A ag: mouse Htr2a agonists via beta-arrestin recruitment, primary screen, cell-based, luminescence | 5-hydroxytryptamine receptor 2A (Mus musculus), P35363 | CHO-K1 mHTR2A beta-arrestin complementation; percent of 30 µM serotonin response | activation, % at 7.6 µM | 360,000 compounds, 0.66% hits | AID 624169, 2012;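 active = activation above a run cutoff, the mean activation of all tested compounds plus 3 SD, cut at about 14% in these data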;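 also: 0% = plate median of compound wells and 100% = 30 µM serotonin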
APJ agonist: agonists of human apelin receptor APJ, primary screen, CHO-K1 cells, PathHunter beta-arrestin, luminescence | P35414 | 0% DMSO wells, 100% apelin | activation, % at 20 µM | 330,000 compounds, 0.11% hits | AID 2520, 2010;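 active = activation more than six SD over the plate average, tested at 20 µM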;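 also: 0% = DMSO alone and 100% = apelin-13 at 10 nM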
Target sequence (P35414 whole entry, looked up): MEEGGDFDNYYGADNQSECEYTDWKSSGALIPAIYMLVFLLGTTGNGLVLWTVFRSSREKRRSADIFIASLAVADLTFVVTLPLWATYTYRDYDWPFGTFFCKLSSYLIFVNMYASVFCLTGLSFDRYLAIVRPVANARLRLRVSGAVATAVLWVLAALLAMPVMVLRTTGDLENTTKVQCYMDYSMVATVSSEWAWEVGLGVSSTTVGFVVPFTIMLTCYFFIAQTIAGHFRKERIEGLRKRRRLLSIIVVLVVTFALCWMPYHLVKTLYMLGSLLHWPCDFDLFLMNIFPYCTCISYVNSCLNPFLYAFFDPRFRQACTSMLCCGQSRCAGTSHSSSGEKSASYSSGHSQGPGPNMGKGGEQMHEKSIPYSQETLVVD
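Test system: CHO-K1 APJ beta-arrestin complementation cell line. Amount: cell density 1000 per well. Controls: DMSO negative, 10 nM Apelin-13 positive. Signal: luminescent beta-gal fragment complementation, chemiluminescent substrate. Read-out basis: agonist-driven arrestin binding to APJ. Timing: compound stimulation 90 min at 25 °C, detection 60 min.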
APJ antagonist: antagonists of human apelin receptor APJ, primary screen, CHO-K1 cells, beta-arrestin complementation, luminescence; P35414; AID 2521, 2010; 330,000 compounds, 0.32% hits; inhibition, % at 20 µM;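 active = inhibition above about 40% at 20 µM, limit read from the data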;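 also: cells challenged with 10 nM apelin-13 agonist together with compound; plate controls were apelin-13 plus DMSO wells for no effect and DMSO wells lacking apelin-13 for full effect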
CCR6 antag: CCR6 receptor antagonists, primary screen, cell-based, CHO-K1, luminescence, beta-arrestin, uHTS. C-C chemokine receptor type 6 (Homo sapiens), P51684. CHO-K1 CCR6 PathHunter beta-arrestin, CCL20-stimulated. inhibition, % at 20 µM. 340,000 compounds, 0.49% hits. AID 493098, 2011;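 active = compounds whose inhibition of the agonist-driven luminescence signal at 20 µM reaches about 50%, limit read from the data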;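 also: cells stimulated with CCL20 at 14 nM final; plate controls were DMSO with CCL20 for no effect and DMSO without agonist for full effect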
MOR ag counter: OPRM1 agonists via beta-arrestin recruitment, confirmation, counter-screen for mouse HTR2A agonist project, cell-based, luminescence, single concentration; shares compounds with HTR2A ag; 2,300 compounds, 5.3% hits; U2OS OPRM1 beta-arrestin PathHunter; DMSO 0%, DAMGO 9.3 µM 100%; AID 624380, 2012; activation, % at 9.3 µM;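 active = mean activation above the mean of DMSO-only wells plus 3 SD, cut at about 0.5% in these data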
HTR2A ag conf: mouse HTR2A agonists, beta-arrestin recruitment, confirmation, cell-based, luminescence, CHO-K1 PathHunter, triplicate | shares compounds with HTR2A ag | DMSO 0%, 30 µM serotonin 100% | activation, % at 7.6 µM | 2,300 compounds, 19% hits | AID 624381, 2012;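 active = mean activation across triplicates above the hit threshold derived in the original primary screen, cut at about 15% in these data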
* hit, by the source's call. The list is not random: actives were taken first. Their share in the collection is about 2.1%.

`CCCNC(=O)c1cc2c(c(-c3cccc(-c4ccc(F)cc4)c3)n1)[C@@H](CCO)N(S(=O)C(C)(C)C)C2` (stereo partly specified) gave EBI2 block -7, CXCR6 block -1 and HTR2A ag -3.
`O=C1N(CN2CCN(c3cccc(Cl)c3)CC2)c2ccccc2C12OCCCO2` gave EBI2 block 3, CXCR6 block -11, HTR2A ag 18*, APJ agonist -4, APJ antagonist 14, CCR6 antag 12, MOR ag counter -1 and HTR2A ag conf 8.
Screening CC1(C(=O)NS(=O)(=O)c2ccc(Cl)cc2)CCN1C(=O)C1(c2ccc(Cl)cc2)CC1 (stereo unspecified) returned EBI2 block 4, CXCR6 block -2, HTR2A ag 15*, MOR ag counter -1 and HTR2A ag conf -1.
For COC(=O)C(C)n1nnc2sc(-c3ccccc3)cc2c1=O (stereo unspecified) the results were EBI2 block -1, CXCR6 block 7, HTR2A ag 16*, APJ agonist -2, APJ antagonist -6, CCR6 antag 9, MOR ag counter 0 and HTR2A ag conf 0.
`Cc1ccc(NC(=O)CN(C)C(=O)c2ccc(Sc3nncn3C)c([N+](=O)[O-])c2)cc1` gave EBI2 block -11, CXCR6 block -8, HTR2A ag -4, APJ agonist -2, APJ antagonist -3 and CCR6 antag -12.
For CC(=O)/C=C\c1ccc(OC(=O)c2cccnc2)cc1 the results were EBI2 block 4, CXCR6 block 0, HTR2A ag 1, APJ agonist 2, APJ antagonist 7 and CCR6 antag -10.
For C[C@H](NC(=O)c1ccccc1Cl)C(=O)OCC(=O)NNC(=O)c1cccs1 the results were EBI2 block -3, CXCR6 block 2, HTR2A ag 9, APJ agonist 8, APJ antagonist -1 and CCR6 antag 3.
`COc1ccc(OCC(=O)Nc2ccccc2C(=O)N2CCOCC2)cc1` gave EBI2 block -1, CXCR6 block -3, HTR2A ag 1, APJ agonist -6, APJ antagonist -19 and CCR6 antag 5.
COC(=O)c1ccc(/C=N/N2CCN(Cc3ccc(C)cc3C)CC2)cc1 was read as EBI2 block 14, CXCR6 block -7, HTR2A ag 18*, APJ agonist 1, APJ antagonist 15, CCR6 antag 10, MOR ag counter 0 and HTR2A ag conf 15*.
For COc1ccc(C(=O)NCCn2cc(SCC(N)=O)c3ccccc32)cc1 the results were EBI2 block -7, CXCR6 block -1, HTR2A ag 16*, APJ agonist -3, APJ antagonist 17, CCR6 antag 8, MOR ag counter -1 and HTR2A ag conf -6.
For CCC(=O)Nc1ccc(NC(=O)CSc2nnc(-c3ccco3)n2CC)cc1 the results were EBI2 block -10, CXCR6 block -7, HTR2A ag 1, APJ agonist 0, APJ antagonist -8 and CCR6 antag 8.
`CC(C)c1ccc(N2C(=O)CC(Sc3ncn[nH]3)C2=O)cc1` (stereo unspecified) gave EBI2 block -17, CXCR6 block -3, HTR2A ag 3, APJ agonist 4, APJ antagonist 13 and CCR6 antag 0.
